Measured values taken from ChEMBL document CHEMBL4706672 (J Med Chem, 2021).
Active and inactive are the calls of the source. No cut-off for these calls is given here.

What was measured:
[1] = biological target: Signal transducer and activator of transcription 3 (Homo sapiens) (UniProt P40763); assay: Inhibition of STAT3 phosphorylation in human BxPC-3 cells at 0.5 uM after 16 hrs by western blot analysis; assay type: cell-based
Method in brief: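 Cells were seeded in 6-well plates (BxPC-3 500 × 10^3, MIA PaCa-2 200 × 10^3 cells/well) and exposed to compound for 16 h. Lysis was at 4 °C by sonication in Tris/NaCl/Triton/SDS buffer, pH 7.4, with protease and phosphatase inhibitors. Lysates were run on SDS-PAGE, transferred to PVDF and probed for STAT3, pSTAT3 and NQO1 with GAPDH as loading control. Immunoblots were imaged on an Odyssey system.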

[2] = biological target: Protein cereblon/Signal transducer and activator of transcription 3 (Homo sapiens, UniProt P40763+Q96SW2); assay: Protac activity at CRBN/STAT3 in human BxPC-3 cells assessed as effect on STAT3 expression level at 0.5 uM incubated for 16 hrs by western blot analysis; assay type: cell-based
Sequence of Protein cereblon/Signal transducer and activator of transcription 3 (P40763 2-770 limits assumed): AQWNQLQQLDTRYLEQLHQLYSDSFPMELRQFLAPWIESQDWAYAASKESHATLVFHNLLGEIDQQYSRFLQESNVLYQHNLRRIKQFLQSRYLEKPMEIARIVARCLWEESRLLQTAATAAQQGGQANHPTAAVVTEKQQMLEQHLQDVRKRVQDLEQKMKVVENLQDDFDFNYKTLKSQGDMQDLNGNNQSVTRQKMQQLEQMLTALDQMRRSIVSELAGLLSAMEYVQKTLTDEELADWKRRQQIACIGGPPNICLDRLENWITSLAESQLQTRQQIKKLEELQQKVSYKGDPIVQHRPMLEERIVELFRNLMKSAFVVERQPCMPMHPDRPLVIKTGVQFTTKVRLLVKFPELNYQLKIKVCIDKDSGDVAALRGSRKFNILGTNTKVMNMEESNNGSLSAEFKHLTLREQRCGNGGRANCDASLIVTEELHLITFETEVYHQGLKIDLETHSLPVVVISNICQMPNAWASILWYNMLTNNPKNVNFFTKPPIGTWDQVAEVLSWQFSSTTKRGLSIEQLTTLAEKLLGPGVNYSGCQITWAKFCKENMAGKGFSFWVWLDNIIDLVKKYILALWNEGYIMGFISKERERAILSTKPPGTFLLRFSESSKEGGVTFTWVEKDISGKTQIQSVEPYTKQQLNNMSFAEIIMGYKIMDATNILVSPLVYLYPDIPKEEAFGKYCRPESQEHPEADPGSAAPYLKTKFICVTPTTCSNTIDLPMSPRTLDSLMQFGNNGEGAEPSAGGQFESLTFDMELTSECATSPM
Sequence of Protein cereblon/Signal transducer and activator of transcription 3 (Q96SW2 whole entry partner): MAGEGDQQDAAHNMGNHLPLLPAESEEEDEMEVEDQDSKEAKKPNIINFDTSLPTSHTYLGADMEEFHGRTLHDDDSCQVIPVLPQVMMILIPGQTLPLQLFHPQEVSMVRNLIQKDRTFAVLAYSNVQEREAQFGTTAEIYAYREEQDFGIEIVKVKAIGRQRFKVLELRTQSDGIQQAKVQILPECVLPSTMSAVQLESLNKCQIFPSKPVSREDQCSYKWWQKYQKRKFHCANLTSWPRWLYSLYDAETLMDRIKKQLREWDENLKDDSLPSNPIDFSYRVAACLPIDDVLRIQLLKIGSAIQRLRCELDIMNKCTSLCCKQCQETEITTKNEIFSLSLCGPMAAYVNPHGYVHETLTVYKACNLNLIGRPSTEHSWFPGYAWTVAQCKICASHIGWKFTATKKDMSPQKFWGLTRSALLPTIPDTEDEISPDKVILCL
Method in brief: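 BxPC-3 cells seeded at 500 × 10^3 per well in 6-well plates, treated 16 h. Sonication lysis at 4 °C in Tris/NaCl/Triton/SDS buffer pH 7.4 with protease and phosphatase inhibitors, BCA protein assay, SDS-PAGE, PVDF transfer. Probed for STAT3, pSTAT3 and NQO1 with GAPDH loading control; fluorescent secondary detection.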

BXPC-3 = assay: Antiproliferative activity against human BxPC-3 cells assessed as reduction in cell viability incubated for 3 days by MTT assay; assay type: functional, cell-based; details: BXPC-3, 72 h
MIA PaCa-2 = assay: Antiproliferative activity against human MIA PaCa-2 cells assessed as reduction in cell viability incubated for 3 days by MTT assay; assay type: functional, cell-based; details: MIA PaCa-2, 72 h
Method in brief: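 MTT assay. Cells were seeded at 3000–6000/well and incubated overnight, then exposed to compound or DMSO vehicle for 3 days in RPMI-1640 or DMEM with 10% FBS at 37 °C, 5% CO2. MTT (3 mg/ml) was added for 3 h at 37 °C, formazan was dissolved in DMSO and absorbance read at 570 nm. IC50 from three independent experiments, mean ± SD.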

HEK293 = assay: Antiproliferative activity against human HEK293 cells assessed as reduction in cell viability incubated for 24 hrs by MTT assay; assay type: functional, cell-based; details: HEK293, 24 h
Method in brief: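 HEK-293 cells were treated with compound for 24 h, in parallel with the luciferase reporter assay. Viability was read by MTT absorbance at 570 nm, and IC50 was taken from three independent experiments.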

Sequence of Signal transducer and activator of transcription 3 (Homo sapiens) (P40763 whole entry): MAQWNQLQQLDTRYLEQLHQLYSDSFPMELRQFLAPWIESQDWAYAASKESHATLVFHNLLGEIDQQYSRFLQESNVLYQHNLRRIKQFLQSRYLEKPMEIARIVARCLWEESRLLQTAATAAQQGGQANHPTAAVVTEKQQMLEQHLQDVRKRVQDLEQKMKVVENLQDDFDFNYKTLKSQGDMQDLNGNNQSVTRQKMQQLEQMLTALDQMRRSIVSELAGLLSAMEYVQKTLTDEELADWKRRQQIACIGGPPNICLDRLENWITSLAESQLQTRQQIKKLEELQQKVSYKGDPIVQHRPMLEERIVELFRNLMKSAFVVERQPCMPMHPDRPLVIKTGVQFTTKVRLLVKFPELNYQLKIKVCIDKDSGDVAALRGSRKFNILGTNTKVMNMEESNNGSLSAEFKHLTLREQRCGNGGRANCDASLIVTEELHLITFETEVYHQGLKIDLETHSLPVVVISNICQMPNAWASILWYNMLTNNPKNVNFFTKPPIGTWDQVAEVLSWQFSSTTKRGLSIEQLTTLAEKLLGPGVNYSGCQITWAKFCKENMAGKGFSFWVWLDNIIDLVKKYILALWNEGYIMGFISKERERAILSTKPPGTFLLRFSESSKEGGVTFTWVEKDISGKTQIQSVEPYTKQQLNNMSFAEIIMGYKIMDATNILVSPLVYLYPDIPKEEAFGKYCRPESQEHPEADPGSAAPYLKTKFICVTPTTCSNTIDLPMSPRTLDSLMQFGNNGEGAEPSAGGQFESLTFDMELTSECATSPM

Row | inhibition [1] | Activity [2] | IC50 (BXPC-3) | IC50 (MIA PaCa-2) | SMILES | IC50 (HEK293)
1 | Active | inactive | – | – | O=C(NCCN1CCCCC1)c1cc2c(o1)C(=O)c1ccccc1C2=O | –
2 | – | – | 4.1 µM | 1.6 µM | O=C1CCC(N2C(=O)c3cccc(NCCCCNC(=O)c4cc5c(o4)C(=O)c4ccccc4C5=O)c3C2=O)C(=O)N1 (stereo unspecified) | –
3 | – | – | 13.8 µM | 6.4 µM | O=C1CCC(N2Cc3c(CCCCCNC(=O)c4cc5c(o4)C(=O)c4ccccc4C5=O)cccc3C2=O)C(=O)N1 (stereo unspecified) | –
4 | – | – | 4.2 µM | 2 µM | O=C1CCC(N2C(=O)c3cccc(OCCCCNC(=O)c4cc5c(o4)C(=O)c4ccccc4C5=O)c3C2=O)C(=O)N1 (stereo unspecified) | > 10 µM
5 | – | – | 6 µM | 3.7 µM | O=C(COc1cccc2c1C(=O)N(C1CCC(=O)NC1=O)C2=O)NCCOCCOCCOCCNC(=O)c1cc2c(o1)C(=O)c1ccccc1C2=O (stereo unspecified) | –
6 | – | – | 4.5 µM | 2.1 µM | O=C1CCC(N2C(=O)c3cccc(NCCOCCOCCOCCNC(=O)c4cc5c(o4)C(=O)c4ccccc4C5=O)c3C2=O)C(=O)N1 (stereo unspecified) | 11.2 µM
7 | – | – | 25.6 µM | 18.1 µM | O=C1CCC(N2C(=O)c3cccc(NCCN4CCN(CCNC(=O)c5cc6c(o5)C(=O)c5ccccc5C6=O)CC4)c3C2=O)C(=O)N1 (stereo unspecified) | –
8 | – | – | 0.6 µM | – | O=C1CCC(N2C(=O)c3cccc(NCCCC4CCN(CCNC(=O)c5cc6c(o5)C(=O)c5ccccc5C6=O)CC4)c3C2=O)C(=O)N1 (stereo unspecified) | –
9 | – | – | 10.1 µM | 4.4 µM | O=C1CCC(N2C(=O)c3cccc(NCCOCCOCCOCCOCCNC(=O)c4cc5c(o4)C(=O)c4ccccc4C5=O)c3C2=O)C(=O)N1 (stereo unspecified) | > 10 µM
10 | – | – | – | 13.7 µM | O=C1CCC(N2Cc3c(NCCOCCOCCNC(=O)c4cc5c(o4)C(=O)c4ccccc4C5=O)cccc3C2=O)C(=O)N1 (stereo unspecified) | > 30 µM
11 | – | – | 7.5 µM | 5 µM | O=C1CCC(N2C(=O)c3cccc(NCCOCCOCCOCCOCCOCCOCCNC(=O)c4cc5c(o4)C(=O)c4ccccc4C5=O)c3C2=O)C(=O)N1 (stereo unspecified) | 10.8 µM
12 | – | – | 3.5 µM | 2.7 µM | O=C1CCC(N2C(=O)c3cccc(NCCCNC(=O)c4cc5c(o4)C(=O)c4ccccc4C5=O)c3C2=O)C(=O)N1 (stereo unspecified) | –
13 | – | – | 4.2 µM | 3 µM | O=C1CCC(N2C(=O)c3cccc(NCCCCCCNC(=O)c4cc5c(o4)C(=O)c4ccccc4C5=O)c3C2=O)C(=O)N1 (stereo unspecified) | –
14 | – | – | 8.2 µM | 3.8 µM | O=C1CCC(N2C(=O)c3cccc(OCCOCCOCCNC(=O)c4cc5c(o4)C(=O)c4ccccc4C5=O)c3C2=O)C(=O)N1 (stereo unspecified) | –
